According to ChEMBL document CHEMBL1629654, “Breakthrough Aspergillus fumigatus and Candida albicans double infection during caspofungin treatment: laboratory characteristics and implication for susceptibility testing” (2009):
≈ marks a conversion by molar mass, not a printed value. Calls of active or inactive are those of the source. The calls are words filed in the database; no cut-off is given here.

Columns and labels:
[1] = test system: Candida albicans; test: Antimicrobial activity against Candida albicans isolate S at 5 ug/ml grown on RPMI 1640 medium after 48 hrs by disk diffusion method; format: functional
Method in brief: (§1)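 Disk diffusion on 90-mm RPMI 1640 with 2% glucose agar or on Mueller-Hinton agar. Plates were swabbed in three directions with a yeast suspension of 1–5 × 10^6 cells/ml. Paper disks (6 mm) held 1, 5 or 25 µg drug. Zone diameters were read at 24 and 48 h; values are means of two experiments.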

[2] = test system: Candida albicans; test: Antimicrobial activity against Candida albicans isolate S at 1 ug/ml grown on Muller-Hinton agar medium after 48 hrs by disk diffusion method; format: functional; method in brief: as §1
[3] = test system: Candida albicans; test: Antimicrobial activity against Candida albicans isolate S at 5 ug/ml grown on Muller-Hinton agar medium after 48 hrs by disk diffusion method; format: functional; method in brief: as §1
[4] = test system: Candida albicans; test: Antimicrobial activity against Candida albicans isolate S at 25 ug/ml grown on Muller-Hinton agar medium after 48 hrs by disk diffusion method; format: functional; method in brief: as §1
[5] = test system: Candida albicans; test: Antimicrobial activity against Candida albicans after 48 hrs by NCCLS microdilution method; format: functional
[6] = test system: Nakaseomyces glabratus; test: Antimicrobial activity against Candida glabrata after 48 hrs by NCCLS microdilution method; format: functional
[7] = test system: Clavispora lusitaniae; test: Antimicrobial activity against Candida lusitaniae after 48 hrs by NCCLS microdilution method; format: functional
[8] = test system: Candida parapsilosis; test: Antimicrobial activity against Candida parapsilosis after 48 hrs by NCCLS microdilution method; format: functional; conditions: Lodderomyces parapsilosis
[9] = test system: Candida parapsilosis; test: Antimicrobial activity against Candida parapsilosis after 48 hrs by broth microdilution method; format: functional; conditions: Lodderomyces parapsilosis
[10] = test system: Nakaseomyces glabratus; test: Antimicrobial activity against Candida glabrata after 48 hrs by Etest; format: functional
[11] = test system: Clavispora lusitaniae; test: Antimicrobial activity against Candida lusitaniae after 48 hrs by Etest; format: functional
[12] = test system: Pichia kudriavzevii; test: Antimicrobial activity against Candida krusei after 48 hrs by 80% endpoint M27-A2 method; format: functional
[13] = test system: Candida albicans; test: Antimicrobial activity against Candida albicans after 48 hrs by 50% endpoint M27-A2 method; format: functional
[14] = test system: Nakaseomyces glabratus; test: Antimicrobial activity against Candida glabrata after 48 hrs by 50% endpoint M27-A2 method; format: functional
[15] = test system: Candida tropicalis; test: Antimicrobial activity against Candida tropicalis after 48 hrs by 50% endpoint M27-A2 method; format: functional
[16] = test system: Kluyveromyces marxianus; test: Antimicrobial activity against Candida kefyr after 48 hrs by 50% endpoint M27-A2 method; format: functional
[17] = test system: Clavispora lusitaniae; test: Antimicrobial activity against Candida lusitaniae after 48 hrs by 50% endpoint M27-A2 method; format: functional
[18] = test system: Candida parapsilosis; test: Antimicrobial activity against Candida parapsilosis after 48 hrs by 50% endpoint M27-A2 method; format: functional; conditions: Lodderomyces parapsilosis
[19] = test system: Meyerozyma guilliermondii; test: Antimicrobial activity against Candida guilliermondii after 48 hrs by 50% endpoint M27-A2 method; format: functional
[20] = test system: Nakaseomyces glabratus; test: Antimicrobial activity against Candida glabrata after 24 hrs by M27-A3 method; format: functional
[21] = test system: Kluyveromyces marxianus; test: Antimicrobial activity against Candida kefyr after 24 hrs by M27-A3 method; format: functional
[22] = test system: Candida albicans; test: Antimicrobial activity against Candida albicans isolate R after 24 hrs by microdilution method; format: functional
Method in brief: (§2)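 Broth microdilution in microtiter plates, read spectrophotometrically at 490 nm. MIC taken as the lowest drug dilution giving 50% growth inhibition. C. krusei […] run as control in each run. Read at 24 h and 48 h; trailing growth noted at 48 h.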

[23] = test system: Candida albicans; test: Antimicrobial activity against Candida albicans isolate S at 1 ug/ml grown on RPMI 1640 medium after 48 hrs by disk diffusion method; format: functional; method in brief: as §1
[24] = test system: Candida albicans; test: Antimicrobial activity against Candida albicans isolate R after 48 hrs by microdilution method; format: functional; method in brief: as §2
[25] = test system: Candida albicans; test: Antimicrobial activity against Candida albicans isolate C after 48 hrs by EUCAST microdilution method; format: functional
Method in brief: (§3)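 EUCAST broth microdilution, plates read spectrophotometrically at 490 nm. MIC is the lowest dilution giving 50% growth inhibition. C. krusei […] control included in each run.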

[26] = test system: Candida albicans; test: Antimicrobial activity against Candida albicans isolate C after 48 hrs by microdilution method; format: functional; method in brief: as §2
[27] = test system: Candida albicans; test: Antimicrobial activity against Candida albicans isolate C after 48 hrs by Etest; format: functional
Method in brief: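 Etest on RPMI 1640 agar with 2% glucose, run per the manufacturer's instructions. Index and control clinical blood isolates were tested in parallel.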

[28] = test system: Candida albicans; test: Antimicrobial activity against Candida albicans isolate C at 1 ug/ml after 48 hrs by agar dilution method; format: functional, organism-based
Method in brief: (§4)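 Agar dilution on Sabouraud agar with caspofungin at 0, 0.5, 1 and 2 per ml. Isolates were subcultured 2 days on CHROMagar. Suspensions of 1×10^6 to 5×10^6 CFU/ml in sterile water were diluted 1,500-fold, and approximately 3 to 15 cells were spread per agar surface. Growth or no growth was scored, with repeated testing.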

[29] = test system: Candida albicans; test: Antimicrobial activity against Candida albicans isolate C at 2 ug/ml after 48 hrs by agar dilution method; format: functional, organism-based; method in brief: as §4
[30] = test system: Candida albicans; test: Antimicrobial activity against Candida albicans obtained from tracheal suction of patient 5 days after admission by EUCAST microdilution method; format: functional; conditions: Trachea, 120 h; method in brief: as §3
[31] = test system: Candida albicans; test: Antimicrobial activity against Candida albicans obtained from tracheal suction of patient 24 days after admission by EUCAST microdilution method; format: functional; conditions: Trachea, 576 h; method in brief: as §3
[32] = test system: Candida albicans; test: Antimicrobial activity against Candida albicans isolate R infected in NMRI mouse assessed as decrease in kidney bacterial burden at 6 mg/kg, ip measured on day 4; format: functional, organism-based; set-up: dose 6 mg/kg
Method in brief: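 NMRI mice (26 to 30 g), seven per group, were infected intravenously on day 0 with 1×10^5 CFU. They received caspofungin ip on days 1 to 3 in 0.5 ml; saline-treated mice served as controls. On day 4 the kidneys were removed and homogenized, and 10-fold dilutions were spot plated. Results are log10 CFU/ml homogenate (detection limit 50 CFU/ml), compared by Mann-Whitney test.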

[33] = test system: Candida albicans; test: Antimicrobial activity against Candida albicans isolate R at 1 ug/ml grown on RPMI 1640 medium after 24 hrs by disk diffusion method; format: functional; method in brief: as §1
[34] = test system: Candida albicans; test: Antimicrobial activity against Candida albicans isolate R at 1 ug/ml grown on Muller-Hinton agar medium after 48 hrs by disk diffusion method; format: functional; method in brief: as §1
[35] = test system: Candida albicans; test: Antimicrobial activity against Candida albicans isolate R at 5 ug/ml grown on Muller-Hinton agar medium after 48 hrs by disk diffusion method; format: functional; method in brief: as §1
[36] = test system: Candida albicans; test: Antimicrobial activity against Candida albicans isolate S at 5 ug/ml grown on RPMI 1640 medium after 24 hrs by disk diffusion method; format: functional; method in brief: as §1
[37] = test system: Candida albicans; test: Antimicrobial activity against Candida albicans isolate S at 25 ug/ml grown on RPMI 1640 medium after 24 hrs by disk diffusion method; format: functional; method in brief: as §1
[38] = test system: Candida albicans; test: Antimicrobial activity against Candida albicans after 48 hrs
[39] = test system: Nakaseomyces glabratus; test: Antimicrobial activity against Candida glabrata after 48 hrs
[40] = test system: Candida tropicalis; test: Antimicrobial activity against Candida tropicalis after 48 hrs
[41] = test system: Candida parapsilosis; test: Antimicrobial activity against Candida parapsilosis after 48 hrs by M27-A method; conditions: Lodderomyces parapsilosis
[42] = test system: Meyerozyma guilliermondii; test: Antimicrobial activity against Candida guilliermondii after 48 hrs by M27-A method
[43] = test system: Meyerozyma guilliermondii; test: Antimicrobial activity against Candida guilliermondii after 48 hrs by 80% endpoint M27-A method

Compound: CC[C@H](C)C[C@H](C)CCCCCCCCC(=O)N[C@H]1C[C@@H](O)[C@@H](NCCN)NC(=O)[C@@H]2[C@@H](O)CCN2C(=O)[C@H]([C@H](O)CCN)NC(=O)[C@H]([C@H](O)[C@@H](O)c2ccc(O)cc2)NC(=O)[C@@H]2C[C@@H](O)CN2C(=O)[C@H]([C@@H](C)O)NC1=O [CASPOFUNGIN]
- inhibition zone (IZ) [1]: 21 mm
- inhibition zone (IZ) [2]: 12.5 mm
- inhibition zone (IZ) [3]: 20.4 mm
- inhibition zone (IZ) [4]: 24.9 mm
- MIC90 [5]: 0.5 µg/mL (≈ 0.457 µM)
- MIC90 [6]: 1 µg/mL (≈ 0.915 µM)
- MIC90 [7]: 2 µg/mL (≈ 1.83 µM)
- MIC90 [8]: 2 µg/mL (≈ 1.83 µM)
- MIC90 [9]: 2 µg/mL (≈ 1.83 µM)
- MIC90 [10]: 0.25 µg/mL (≈ 0.229 µM)
- MIC90 [11]: 2 µg/mL (≈ 1.83 µM)
- MIC90 [12]: 2 µg/mL (≈ 1.83 µM)
- MIC90 [13]: 0.5 µg/mL (≈ 0.457 µM)
- MIC90 [14]: 1 µg/mL (≈ 0.915 µM)
- MIC90 [15]: 1 µg/mL (≈ 0.915 µM)
- MIC90 [16]: 1 µg/mL (≈ 0.915 µM)
- MIC90 [17]: 2 µg/mL (≈ 1.83 µM)
- MIC90 [18]: 2 µg/mL (≈ 1.83 µM)
- MIC90 [19]: 1 µg/mL (≈ 0.915 µM)
- MIC90 [20]: 0.06 µg/mL (≈ 0.0549 µM)
- MIC90 [21]: 0.015 µg/mL (≈ 0.0137 µM)
- MIC [22]: 1 µg/mL (≈ 0.915 µM)
- inhibition zone (IZ) [23]: 10.5 mm
- MIC [24]: 1 µg/mL (≈ 0.915 µM)
- MIC [25]: ≤ 0.06 µg/mL
- MIC [26]: ≤ 0.06 µg/mL
- MIC [27]: 0.06 µg/mL (≈ 0.0549 µM)
- growth inhibition (GI) [28]: Active
- growth inhibition (GI) [29]: Active
- MIC [30]: 0.25 µg/mL (≈ 0.229 µM)
- MIC [31]: 0.25 µg/mL (≈ 0.229 µM)
- Activity [32]: inactive
- inhibition zone (IZ) [33]: 6.2 mm
- inhibition zone (IZ) [34]: 6.1 mm
- inhibition zone (IZ) [35]: 8.8 mm
- inhibition zone (IZ) [36]: 20.6 mm
- inhibition zone (IZ) [37]: 25.3 mm
- MIC90 [38]: 0.25 µg/mL (≈ 0.229 µM)
- MIC90 [39]: 0.25 µg/mL (≈ 0.229 µM)
- MIC90 [40]: 0.5 µg/mL (≈ 0.457 µM)
- MIC90 [41]: 4 µg/mL (≈ 3.66 µM)
- MIC90 [42]: > 8 µg/mL
- MIC90 [43]: 1 µg/mL (≈ 0.915 µM)
